Measured values from PubChem BioAssay AID602126 (Broad Institute, 2011).
Activity calls are given as the source filed them.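 Rule for the calls: active = compounds cutting cell ATP light whose fitted AC50 is at most double the top dose tried; inconclusive = flat moderate signal loss, or an unreliable curve fit; inactive = the rest.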

Test system: ldlA[mSR-BI] CHO cells viability, CellTiter-Glo ATP luminescence, 24 h
Assay: ldlA[mSR-BI] cell viability loss – CellTiter-Glo luminescence, 24 h, dry powder, set 5, cytotoxicity control for SR-BI HDL uptake inhibitor project, dose response (AID 602126)
Method in brief: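 material = ldlA[mSR-BI] cells | quantity = 4,000 cells per well | times = 24 h compound exposure at 37 °C, then 10 min with detection reagent | signal = luminescence of cellular ATP via CellTiter-Glo luciferase reagent | read-out = IC50 of cell viability from ATP-dependent luminescence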

SMILES	AC50
C[C@@H]1CN([C@@H](C)CO)C(=O)c2cc(NC(=O)Cc3cn(C)c4ccccc34)ccc2O[C@@H]1CN(C)S(=O)(=O)c1ccc(F)cc1	> 70 µM (inactive)
CCn1c(COc2c(C)cccc2C)nnc1SCC(=O)N1CCN(c2ccccc2)CC1	65.2 µM
CCC(=O)N1CCc2cc(-c3csc(N(C)C(=O)c4cc(OC)cc(OC)c4)n3)ccc21	15.1 µM
CC(C(=O)NC1CCCC1)N(C(=O)Cn1nnc(-c2ccc3c(c2)OC(F)(F)O3)n1)C1CCCCC1 (stereo unspecified)	55.2 µM
COCC(=O)N1CCc2cc(-c3csc(NC(=O)c4cc(OC)cc(OC)c4)n3)ccc21	> 70 µM (inactive)
O=C(Nc1ccc(Cl)cc1C(=O)c1ccc(Cl)cc1)c1cc(Br)ccc1NS(=O)(=O)c1ccc(Cl)cc1	4.98 µM
O=C(Nc1nc(-c2ccc3c(c2)CCN3)cs1)c1ccco1	> 70 µM (inactive)
O=C(Nc1ccc(-c2nc3cc(NC(=O)c4ccccc4Cl)ccc3o2)cc1)c1ccccc1Cl	43.9 µM
Cc1cc(SC(C)C(=O)Nc2ncc(Cl)cc2Cl)nc2ccccc12 (stereo unspecified)	35.1 µM
C[C@@H]1CN([C@@H](C)CO)C(=O)c2cc(NC(=O)Cc3cn(C)c4ccccc34)ccc2O[C@@H]1CN(C)S(=O)(=O)c1ccc(Cl)cc1	> 70 µM (inactive)
CC(C(=O)NC1CCCC1)N(C(=O)Cn1nnc(-c2ccc(Cl)cc2)n1)C1CCCCC1 (stereo unspecified)	> 70 µM (inactive)
CCC(=O)N1CCc2cc(-c3csc(NC(=O)c4cccc(OC)n4)n3)ccc21	66.5 µM
CCC(=O)N1CCc2cc(-c3cn4ccccc4n3)ccc21	15.8 µM
CCC(=O)N1CCc2cc(-c3csc(NC(=O)c4cccs4)n3)ccc21	64.4 µM
CCc1sc(N2C(=O)C3C4CCC(C4=C(C)C)C3C2=O)nc1-c1ccccc1 (stereo unspecified)	> 70 µM (inactive)
O=C(Nc1cccc(NC(=O)c2cc([N+](=O)[O-])ccc2Cl)n1)c1cc([N+](=O)[O-])ccc1Cl	21.9 µM
CCOC(=O)N1CCC(NC(=O)c2ccc3c(c2)N(Cc2ccc(F)cc2)CCS3)CC1	65.5 µM
O=C(Nc1ccc(-c2nc3ccc(NC(=O)c4ccccc4)cc3[nH]2)cc1)c1ccccc1	2.63 µM
CCCN1CCc2cc(-c3csc(NC(=O)c4cc(OC)cc(OC)c4)n3)ccc21	> 70 µM (inactive)
C[C@@H]1CN([C@H](C)CO)C(=O)c2cc(NC(=O)Cc3cn(C)c4ccccc34)ccc2O[C@@H]1CN(C)S(=O)(=O)c1ccc(F)cc1	50.8 µM
C[C@H]1CN([C@@H](C)CO)C(=O)c2cccc(NC(=O)Nc3ccc(F)cc3)c2O[C@@H]1CN(C)Cc1ccc(Cl)c(Cl)c1	21.6 µM

SMILES	AC50
COc1ccc(-c2cc(CC(=O)N(C3CCCCC3)C(C)C(=O)NC3CCCC3)no2)cc1OC (stereo unspecified)	> 70 µM (inactive)
CCNC(=O)N1CCc2cc(-c3csc(NC(=O)c4cc(OC)cc(OC)c4)n3)ccc21	60 µM
COc1cc(OC)cc(C(=O)Nc2nc(-c3ccc4c(c3)CCN4C(=O)OC(C)(C)C)cs2)c1	> 70 µM (inactive)
COc1ccc(-c2nnn(CC(=O)N(C3CCCCC3)C(C)(C)C(=O)NC3CCCC3)n2)cc1OC	> 70 µM (inactive)
O=C(Nc1cc(Cl)ccc1Cl)c1cc(Br)ccc1NS(=O)(=O)c1ccc(Cl)c([N+](=O)[O-])c1	21 µM
O=C(Nc1ccc(-c2nc3cc(NC(=O)c4ccccc4[N+](=O)[O-])ccc3o2)cc1)c1ccccc1[N+](=O)[O-]	36.3 µM
CS(=O)(=O)N1CCc2cc(-c3csc(NC(=O)c4ccco4)n3)ccc21	> 70 µM (inactive)
CC(C)NC(=O)Nc1cccc2c1O[C@H](CN(C)Cc1ccc(Cl)c(Cl)c1)[C@@H](C)CN([C@@H](C)CO)C2=O	> 70 µM (inactive)
CCc1cc2cc3c(cc2nc1SCC(=O)OC(C)C)OCO3	> 70 µM (inactive)
COc1ccc(OC)c(CCNC(=O)c2ccc3c(c2)N(Cc2ccc(F)cc2)CCS3)c1	> 70 µM (inactive)
Cc1ccccc1NC(=O)NCC1CCN(c2ccc(S(=O)(=O)N3CCOCC3)cc2)CC1	58.3 µM
O=C(Nc1ccccc1)c1ccccc1NS(=O)(=O)c1ccc(Cl)cc1	32.5 µM
C[C@H]1CN([C@@H](C)CO)C(=O)c2cccc(N(C)C)c2O[C@@H]1CN(C)Cc1ccc(Cl)c(Cl)c1	> 70 µM (inactive)
CCC(=O)Nc1ccc(-c2csc(NC(=O)c3cccc(OC)c3)n2)cc1	> 70 µM (inactive)
COC(=O)N1CCc2cc(-c3csc(NC(=O)c4cc(OC)cc(OC)c4)n3)ccc21	> 70 µM (inactive)
Cc1cc(C)n(CC(=O)NC2CCCc3c2cnn3-c2ccc(C)c(C)c2)n1 (stereo unspecified)	> 70 µM (inactive)
CC(C)C(=O)N1CCc2cc(-c3csc(NC(=O)c4ccco4)n3)ccc21	> 70 µM (inactive)
CCC(=O)N1CCc2cc(-c3csc(NC(=O)c4ccco4)n3)ccc21	> 70 µM (inactive)
COC(=O)c1cn(C(=O)c2cccc3ccccc23)c2ccccc12	38 µM
COc1cc(OC)cc(C(=O)Nc2nc(-c3ccc4[nH]ccc4c3)cs2)c1	15.6 µM
